Experimental data taken from ChEMBL document CHEMBL1795344, “Design, synthesis and antitumor evaluation of phenyl N-mustard-quinazoline conjugates” (Bioorg Med Chem, 2011).
Calls of active or inactive are those of the source. The rule behind the calls is not given here.

What was measured:
HCT-116 = experiment: Cytotoxicity against human HCT116 cells after 72 hrs by SRB assay; format: functional, cell-based; conditions: HCT-116, 72 h
How it was run: (§1)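 MX-1 and HCT-116 solid tumor cells were exposed 72 h, with growth read by SRB staining on a microplate spectrophotometer. IC50 came from median-effect analysis of dose-effect data at six or seven concentrations.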

PC-3 [1] = experiment: Cytotoxicity against human PC3 cells after 72 hrs by Alamar blue assay; format: functional, cell-based; conditions: PC-3, 72 h
How it was run: (§2)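 H1299 and PC3 cells were exposed 72 h, then given Alamar blue for 6 h at 37 °C. Absorbance was read at 570 and 600 nm. IC50 came from median-effect analysis of dose-effect data at six or seven concentrations.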

MX1 [2] = experiment: Cytotoxicity against human MX1 cells after 72 hrs by SRB assay; format: functional, cell-based; conditions: MX1, 72 h; how it was run: as §1
[3] = Cytotoxicity against human H1299 cells after 72 hrs by Alamar blue assay; format: functional, cell-based; conditions: NCI-H1299, 72 h; how it was run: as §2
CCRF-CEM [4] = experiment: Cytotoxicity against human vinblastine-resistant CCRF-CEM cells after 72 hrs by XTT assay; format: functional, cell-based
How it was run: (§3)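 CCRF-CEM and its Taxol- and vinblastine-resistant sublines were incubated 72 h, then given phenazine methosulfate-XTT for 6 h at 37 °C. Absorbance was read at 450 and 630 nm. IC50 came from median-effect analysis of dose-effect data at six or seven concentrations.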

CCRF-CEM [5] = experiment: Ratio of IC50 for human taxol-resistant CCRF-CEM cells to IC50 for human CCRF-CEM cells; format: functional
CCRF-CEM [6] = experiment: Ratio of IC50 for human vinblastine-resistant CCRF-CEM cells to IC50 for human CCRF-CEM cells; format: functional
CCRF-CEM [7] = experiment: Cytotoxicity against human taxol-resistant CCRF-CEM cells after 72 hrs by XTT assay; format: functional, cell-based; how it was run: as §3
CCRF-CEM [8] = experiment: Cytotoxicity against human CCRF-CEM cells after 72 hrs by XTT assay; format: functional, cell-based; how it was run: as §3
Nucleic Acid [9] = experiment: Induction of pEGFP-N1 plasmid DNA interstrand cross-linking at 1 to 5 uM by alkaline agarose gel shift assay; format: nucleic-acid assay
[10] = Cell cycle arrest in human H1299 cells assessed as accumulation at sub G1 phase at 20 uM after 24 hrs using propidium iodide staining by flow cytometry (reference value: 8.8 +/- 6.9%); format: functional, cell-based; conditions: NCI-H1299
How it was run: (§4)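 H1299 cells were exposed 24 h, then trypsinized, PBS-washed and fixed in ice-cold 70% ethanol for 30 min. They were stained with 4 μg/mL propidium iodide in PBS containing 1% Triton X-100 and 0.1 mg/mL RNase A. Cell-cycle distribution was read by flow cytometry.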

[11] = Cell cycle arrest in human H1299 cells assessed as accumulation at G1 phase at 5 uM after 24 hrs using propidium iodide staining by flow cytometry (reference value: 44.8 +/- 3%); format: functional, cell-based; conditions: NCI-H1299; how it was run: as §4
Mus musculus [12] = experiment: Toxicity in human MX1 cells xenografted athymic nude Swiss mouse assessed as body weight loss at 30 mg/kg, iv every two days for three times followed by 35 mg/kg, iv every two days for 5 times relative to control; format: organism-based; conditions: in vivo
PC-3 [13] = experiment: Anticancer activity against human PC3 cells xenografted in athymic nude Swiss mouse assessed as tumor growth inhibition at 55 mg/kg, iv every two days for six times relative to control; format: functional; parameters: scale not given: the % may be the effect or the level left
[14] = Cell cycle arrest in human H1299 cells assessed as accumulation at G1 phase at 20 uM after 24 hrs using propidium iodide staining by flow cytometry (reference value: 44.8 +/- 3%); format: functional, cell-based; conditions: NCI-H1299; how it was run: as §4
Mus musculus [15] = experiment: Toxicity in human PC3 cells xenografted athymic nude Swiss mouse assessed as mouse mortality at 55 mg/kg, iv every two days for six times; format: organism-based, PC-3; parameters: dose 55 mg/kg, route intravenous; conditions: in vivo
[16] = Cell cycle arrest in human H1299 cells assessed as accumulation at sub G1 phase at 10 uM after 24 hrs using propidium iodide staining by flow cytometry (reference value: 8.8 +/- 6.9%); format: functional, cell-based; conditions: NCI-H1299; how it was run: as §4
[17] = Cell cycle arrest in human H1299 cells assessed as accumulation at G1 phase at 10 uM after 24 hrs using propidium iodide staining by flow cytometry (reference value: 44.8 +/- 3%); format: functional, cell-based; conditions: NCI-H1299; how it was run: as §4
[18] = Cell cycle arrest in human H1299 cells assessed as accumulation at G2/M phase at 10 uM after 24 hrs using propidium iodide staining by flow cytometry (reference value: 21.5 +/- 0.6%); format: functional, cell-based; conditions: NCI-H1299; how it was run: as §4
[19] = Cell cycle arrest in human H1299 cells assessed as accumulation at G2/M phase at 5 uM after 24 hrs using propidium iodide staining by flow cytometry (reference value: 21.5 +/- 0.6%); format: functional, cell-based; conditions: NCI-H1299; how it was run: as §4
Nucleic Acid [20] = experiment: Induction of pEGFP-N1 plasmid DNA interstrand cross-linking at 1 to 20 uM by alkaline agarose gel shift assay; format: nucleic-acid assay
How it was run: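 pEGFP-N1 plasmid DNA (1500 ng) was incubated with compound (1, 10, 20 μM) in 3 mM NaCl/1 mM sodium phosphate pH 7.4/1 mM EDTA for 2 h at 37 °C. It was then BamHI-linearized, ethanol-precipitated and denatured in 0.5 N NaOH-10 mM EDTA. Samples were run on a 0.8% alkaline agarose gel at 4 °C, 18 V for 22 h, stained with ethidium bromide.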

[21] = Cell cycle arrest in human H1299 cells assessed as accumulation at S phase at 10 uM after 24 hrs using propidium iodide staining by flow cytometry (reference value: 24.9 +/- 3.3%); format: functional, cell-based; conditions: NCI-H1299; how it was run: as §4
[22] = Cell cycle arrest in human H1299 cells assessed as accumulation at sub G1 phase at 5 uM after 24 hrs using propidium iodide staining by flow cytometry (reference value: 8.8 +/- 6.9%); format: functional, cell-based; conditions: NCI-H1299; how it was run: as §4
[23] = Cell cycle arrest in human H1299 cells assessed as accumulation at S phase at 20 uM after 24 hrs using propidium iodide staining by flow cytometry (reference value: 24.9 +/- 3.3%); format: functional, cell-based; conditions: NCI-H1299; how it was run: as §4
Mus musculus [24] = experiment: Toxicity in human PC3 cells xenografted athymic nude Swiss mouse assessed as body weight loss at 55 mg/kg, iv every two days for six times relative to control; format: organism-based, PC-3; parameters: dose 55 mg/kg, route intravenous; conditions: in vivo
MX1 [25] = experiment: Antitumor activity against human MX1 cells xenografted in athymic nude Swiss mouse assessed as tumor growth inhibition at 30 mg/kg, iv every two days for three times followed by 35 mg/kg, iv every two days for 5 times relative to control; format: functional; parameters: scale not given: the % may be the effect or the level left
Mus musculus [26] = experiment: Toxicity in human MX1 cells xenografted athymic nude Swiss mouse assessed as mouse mortality at 30 mg/kg, iv every two days for three times followed by 35 mg/kg, iv every two days for 5 times; format: organism-based; conditions: in vivo
[27] = Cell cycle arrest in human H1299 cells assessed as accumulation at G2/M phase at 20 uM after 24 hrs using propidium iodide staining by flow cytometry (reference value: 21.5 +/- 0.6%); format: functional, cell-based; conditions: NCI-H1299; how it was run: as §4
[28] = Cell cycle arrest in human H1299 cells assessed as accumulation at S phase at 5 uM after 24 hrs using propidium iodide staining by flow cytometry (reference value: 24.9 +/- 3.3%); format: functional, cell-based; conditions: NCI-H1299; how it was run: as §4

Row | Structure (SMILES) | IC50 (HCT-116) [µM] | IC50 (PC-3 [1]) [µM] | IC50 (MX1 [2]) [µM] | IC50 [3] [µM] | IC50 (CCRF-CEM [4]) [µM] | Ratio IC50 (CCRF-CEM [5]) | Ratio IC50 (CCRF-CEM [6]) | IC50 (CCRF-CEM [7]) [µM] | IC50 (CCRF-CEM [8]) [nM] | also measured
1 | COc1cccc(Nc2ncnc3ccc(NC(=O)Nc4ccc(N(CCCl)CCCl)cc4)cc23)c1 | 2.44 | 9.44 | 2.59 | 8.79 | 3.38 | 2.71 | 2.56 | 3.58 | 1320 | –
2 | O=C(Nc1ccc(N(CCCl)CCCl)cc1)Nc1ccc2ncnc(Nc3cccc(C(F)(F)F)c3)c2c1 | 5.97 | – | 5.3 | – | 4.68 | 1.15 | 1.17 | 4.57 | 3970 | –
3 | N[C@@H](Cc1ccc(N(CCCl)CCCl)cc1)C(=O)O | – | – | – | – | – | – | – | – | – | Activity (Nucleic Acid [9]): Active
4 | O=C(Nc1ccc(N(CCCl)CCCl)cc1)Nc1ccc2ncnc(Nc3ccc(OCc4ccccn4)c(Cl)c3)c2c1 | 2.22 | – | 4.62 | – | 2.65 | 3.24 | 1.88 | 4.58 | 1410 | –
5 | O=C(Nc1ccc(N(CCCl)CCCl)cc1)Nc1ccc2ncnc(Nc3cccc(Cl)c3)c2c1 | 7.46 | 10.4 | 7.84 | 10.5 | 3.26 | 2.75 | 1.96 | 4.56 | 1660 | Activity [10]: 35.3%; Activity [11]: 30.5%; Activity (Mus musculus [12]): 3%; Activity (PC-3 [13]): 27%; Activity [14]: 28.3%; Activity (Mus musculus [15]): Non-toxic; Activity [16]: 7.5%; Activity [17]: 34.8%; Activity [18]: 29.3%; Activity [19]: 40%; Activity (Nucleic Acid [20]): Active; Activity [21]: 28.5%; Activity [22]: 8.9%; Activity [23]: 23.5%; Activity (Mus musculus [24]): 11%; Activity (MX1 [25]): 62%; Activity (Mus musculus [26]): Non-toxic; Activity [27]: 12.9%; Activity [28]: 20.6%
6 | O=C(Nc1ccc(N(CCCl)CCCl)cc1)Nc1ccc2ncnc(Nc3ccc(Br)cc3)c2c1 | 7.79 | – | 6.71 | – | 7.88 | 1.89 | 1.7 | 8.79 | 4640 | –
7 | CC[C@]1(O)C[C@@H]2CN(CCc3c([nH]c4ccccc34)[C@@](C(=O)OC)(c3cc4c(cc3OC)N(C)[C@H]3[C@@](O)(C(=O)OC)[C@H](OC(C)=O)[C@]5(CC)C=CCN6CC[C@]43[C@@H]65)C2)C1 [VINBLASTINE] | – | – | – | – | – | 106.2 | 679.5 | – | – | –
8 | O=C(Nc1ccc(N(CCCl)CCCl)cc1)Nc1ccc2ncnc(Nc3cccc(Br)c3)c2c1 | 2.17 | 10.1 | 6.92 | 8.04 | 2.62 | 4.82 | 2.76 | 4.58 | 950 | –
9 | O=C(Nc1ccc(N(CCCl)CCCl)cc1)Nc1ccc2ncnc(Nc3cccc(F)c3)c2c1 | 9.62 | – | 10.1 | – | 4.28 | 1.38 | 1.7 | 3.46 | 2510 | –
10 | O=C(Nc1ccc(N(CCCl)CCCl)cc1)Nc1ccc2ncnc(Nc3ccc(Oc4ccccc4)cc3)c2c1 | 12.4 | – | 8.47 | – | 10.9 | 1.67 | 2.28 | 7.99 | 4770 | –
11 | O=C(Nc1ccc(N(CCCl)CCCl)cc1)Nc1ccc2ncnc(Nc3ccc(F)c(Br)c3)c2c1 | 5.99 | – | 7.1 | – | 4.74 | 1.64 | 1.77 | 4.4 | 2680 | –
12 | C#Cc1cccc(Nc2ncnc3ccc(NC(=O)Nc4ccc(N(CCCl)CCCl)cc4)cc23)c1 | 3.47 | – | 6.27 | – | 2.33 | 4.58 | 4.66 | 2.29 | 500 | –
13 | O=C(Nc1ccc(N(CCCl)CCCl)cc1)Nc1ccc2ncnc(Nc3ccc(Cl)c(Cl)c3)c2c1 | 2.79 | – | 6.45 | – | 6.75 | 2.16 | 2.6 | 5.61 | 2600 | –
14 | CC(=O)O[C@H]1C(=O)[C@@]2(C)[C@H]([C@H](OC(=O)c3ccccc3)[C@]3(O)C[C@H](OC(=O)[C@H](O)[C@@H](NC(=O)c4ccccc4)c4ccccc4)C(C)=C1C3(C)C)[C@]1(OC(C)=O)CO[C@@H]1C[C@@H]2O [PACLITAXEL] | – | – | – | – | – | 143 | 423 | – | – | –
15 | O=C(Nc1ccc(N(CCCl)CCCl)cc1)Nc1ccc2ncnc(Nc3ccc(F)cc3)c2c1 | 3.18 | 8.24 | 3.43 | 11.6 | 1.24 | 4.27 | 1.67 | 3.16 | 740 | Activity (Nucleic Acid [20]): Active
16 | COc1ccc(Nc2ncnc3ccc(NC(=O)Nc4ccc(N(CCCl)CCCl)cc4)cc23)cc1Cl | 5.27 | 8.02 | 5.51 | 6.94 | 3.75 | 4.17 | 4.68 | 3.34 | 800 | Activity (Nucleic Acid [20]): Active
17 | COc1cc(Nc2ncnc3ccc(NC(=O)Nc4ccc(N(CCCl)CCCl)cc4)cc23)cc(OC)c1OC | 2.24 | 11 | 4.02 | 10.3 | 24.5 | 32.42 | 64.5 | 12.3 | 380 | –
18 | O=C(Nc1ccc(N(CCCl)CCCl)cc1)Nc1ccc2ncnc(Nc3ccc(Cl)c(C(F)(F)F)c3)c2c1 | 5.34 | – | 7.44 | – | 5.28 | 1.12 | 1.11 | 5.36 | 4770 | –
